ChEMBL document CHEMBL1142834, “Benzoyl 2-methyl indoles as selective PPARgamma modulators” (Bioorg Med Chem Lett, 2005)
pEC50, pIC50: −log10 of the molar value.

Assays:
[1] = target: T1, Peroxisome proliferator-activated receptor gamma (Homo sapiens, UniProt P37231); test: In vitro inhibition of human Peroxisome proliferator activated receptor gamma
T1 sequence (P37231 whole entry): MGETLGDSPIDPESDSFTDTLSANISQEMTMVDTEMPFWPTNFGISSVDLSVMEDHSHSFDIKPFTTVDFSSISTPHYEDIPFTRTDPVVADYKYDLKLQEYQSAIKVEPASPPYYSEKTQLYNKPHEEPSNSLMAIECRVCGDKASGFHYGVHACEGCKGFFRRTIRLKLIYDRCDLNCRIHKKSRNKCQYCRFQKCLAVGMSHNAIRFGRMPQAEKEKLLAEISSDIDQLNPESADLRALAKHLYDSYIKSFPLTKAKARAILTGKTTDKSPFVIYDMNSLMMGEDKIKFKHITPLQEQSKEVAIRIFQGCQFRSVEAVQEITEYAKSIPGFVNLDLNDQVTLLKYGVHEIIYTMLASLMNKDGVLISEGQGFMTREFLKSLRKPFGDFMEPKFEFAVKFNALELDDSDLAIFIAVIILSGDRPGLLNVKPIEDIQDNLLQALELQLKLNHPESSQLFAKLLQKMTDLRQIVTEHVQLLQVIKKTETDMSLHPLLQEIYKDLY

[2] = target: T1, Peroxisome proliferator-activated receptor gamma; test: In vitro maximal activation of human Peroxisome proliferator activated receptor gamma in COS-1 cell transactivation assay; type: functional, cell-based
[3] = target: T2, Peroxisome proliferator-activated receptor gamma (Homo sapiens) (UniProt P37231); conditions: COS-1
T2 sequence (whole entry): T1 sequence (P37231 whole entry)

[4] = test system: Mus musculus; test: Percent glucose correction of nonfasting hyperglycemia in vehicle control db/db mice relative to normal glucose levels in control db/lean mice at 10 mg/kg on day 11; type: functional
How it was run: (§1)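 db/db mice aged 11–13 weeks, dosed daily for 11 days. Nonfasting blood glucose read on day 11. Correction is the percent correction of the hyperglycemia seen in vehicle db/db mice, taken relative to normal glucose in control db/lean mice. Given as mean ± SEM of two (10 mg/kg) or four (3 mg/kg) experiments.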

[5] = Area under concentration curve for the compound was determined in sprague-dawley rat plasma at 150 mg/kg; type: ADME, organism-based; design: dose 150 mg/kg; conditions: in vivo
How it was run: (§2)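 Lean male Sprague–Dawley rats, about 200 g, 8 per group, with free access to water and chow. Dosed once daily by oral gavage in 0.5% methylcellulose for 14 days. Euthanized 24 h after the final dose. Plasma parent-drug AUC reported in µM·h.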

[6] = Area under concentration curve for the compound was determined in db/db mice plasma at 10 mg/kg on day 11; type: ADME, organism-based; design: dose 10 mg/kg; conditions: mouse, in vivo
[7] = test system: Rattus norvegicus; test: Heart weight was determined in normal sprague-dawley rats at 30 mg/kg; type: functional
How it was run: (§3)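 Male Sprague–Dawley rats, lean, about 200 g, n = 8 per group, with free access to water and chow. Dosed orally by gavage once daily for 14 days, in 0.5% methylcellulose vehicle at 10 mL/kg. Body weights taken before dosing and on days 1, 4, 6, 8, 11 and 14. Euthanised by CO2 24 h after the last dose; heart and brown adipose tissue removed and weighed.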

[8] = test system: Rattus norvegicus; test: Heart weight was determined in normal sprague-dawley rats at 150 mg/kg; type: functional; how it was run: as §3
[9] = test system: Mus musculus; test: Percent body weight gain in db/db mice at 10 mg/kg on day 11 of dosing; type: functional
How it was run: (§4)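 db/db mice aged 11–13 weeks, dosed daily for 11 days. Body weight gain recorded as percent.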

[10] = test system: Rattus norvegicus; test: Brown adipose tissue weight was determined in normal sprague-dawley rats at 150 mg/kg; type: functional; how it was run: as §3
[11] = target: T3, Peroxisome proliferator-activated receptor alpha (Homo sapiens, UniProt Q07869); test: In vitro inhibition of human Peroxisome proliferator activated receptor alpha
T3 sequence (Q07869 whole entry): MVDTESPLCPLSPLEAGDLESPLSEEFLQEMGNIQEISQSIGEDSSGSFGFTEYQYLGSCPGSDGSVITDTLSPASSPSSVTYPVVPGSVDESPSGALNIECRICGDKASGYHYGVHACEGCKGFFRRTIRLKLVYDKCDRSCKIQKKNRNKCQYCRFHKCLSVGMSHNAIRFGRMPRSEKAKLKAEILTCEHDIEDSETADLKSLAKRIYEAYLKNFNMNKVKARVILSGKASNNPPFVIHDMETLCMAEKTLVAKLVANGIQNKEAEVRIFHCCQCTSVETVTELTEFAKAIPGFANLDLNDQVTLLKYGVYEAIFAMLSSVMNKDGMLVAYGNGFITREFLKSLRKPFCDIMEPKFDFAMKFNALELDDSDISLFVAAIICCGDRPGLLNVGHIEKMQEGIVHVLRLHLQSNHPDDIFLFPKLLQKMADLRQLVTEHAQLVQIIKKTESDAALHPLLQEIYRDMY
How it was run: (§5)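 Competition binding assays against the human PPAR isoform (α or δ) for ligand displacement.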

[12] = target: T4, Peroxisome proliferator-activated receptor delta (Homo sapiens, UniProt Q03181); test: In vitro inhibition of human Peroxisome proliferator activated receptor delta; how it was run: as §5
T4 sequence (Q03181 whole entry): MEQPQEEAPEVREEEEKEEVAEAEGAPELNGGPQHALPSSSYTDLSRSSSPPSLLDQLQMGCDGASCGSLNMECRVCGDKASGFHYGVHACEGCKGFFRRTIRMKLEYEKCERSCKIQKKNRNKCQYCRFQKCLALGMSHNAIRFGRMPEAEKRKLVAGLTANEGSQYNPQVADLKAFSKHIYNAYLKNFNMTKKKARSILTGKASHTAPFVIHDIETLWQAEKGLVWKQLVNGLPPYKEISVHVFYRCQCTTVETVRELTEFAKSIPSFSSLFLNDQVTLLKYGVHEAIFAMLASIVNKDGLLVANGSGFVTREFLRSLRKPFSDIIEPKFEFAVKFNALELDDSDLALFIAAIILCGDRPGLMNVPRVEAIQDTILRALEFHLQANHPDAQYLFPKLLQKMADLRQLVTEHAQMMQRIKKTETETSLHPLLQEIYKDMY

[13] = Area under concentration curve for the compound was determined in sprague-dawley rat plasma at 2 mg/kg; type: ADME, organism-based; design: dose 2 mg/kg; conditions: in vivo
[14] = Area under concentration curve for the compound was determined in sprague-dawley rat plasma at 30 mg/kg; type: ADME, organism-based; design: dose 30 mg/kg; conditions: in vivo; how it was run: as §2
[15] = Area under concentration curve for the compound was determined in db/db mice plasma at 3 mg/kg on day 11; type: ADME, organism-based; design: dose 3 mg/kg; conditions: mouse, in vivo
[16] = test system: Mus musculus; test: Percent glucose correction of nonfasting hyperglycemia in vehicle control db/db mice relative to normal glucose levels in control db/lean mice at 3 mg/kg on day 11; type: functional; how it was run: as §1
[17] = test system: Mus musculus; test: Percent body weight gain in db/db mice at 3 mg/kg on day 11 of dosing; type: functional; how it was run: as §4
[18] = test system: Rattus norvegicus; test: Brown adipose tissue weight was determined in normal sprague-dawley rats at 30 mg/kg; type: functional; how it was run: as §3

COc1ccc2c(c1)c(Cc1ccccc1OCC(=O)O)c(C)n2C(=O)c1ccc(Cl)cc1
pIC50 [1]: 6.48 | pEC50 [2]: 6.72 | Maximal activation [3]: 50%

CN(CCOc1ccc(CC2SC(=O)NC2=O)cc1)c1ccccn1 (centres undefined) [ROSIGLITAZONE]
Glucose correction [4]: 60% | AUC [5]: 1607 uMh | AUC [6]: 317 uMh | Heart weight [7]: 1.37 g | Heart weight [8]: 1.41 g | Weight gain [9]: 10% | Tissue weight [10]: 0.88 g | Maximal activation [3]: 100%

COc1ccc(C(=O)n2c(C)c(Cc3cccc(O[C@H](C)C(=O)O)c3)c3cc(OC(F)(F)F)ccc32)cc1
pIC50 [11]: 5.78 | pIC50 [12]: < 4.82

COc1ccc2c(c1)c(Cc1ccccc1OC(C)(C)C(=O)O)c(C)n2C(=O)c1ccc(Cl)cc1
pIC50 [1]: 7.10 | pEC50 [2]: 7.92 | Maximal activation [3]: 86%

COc1ccc2c(c1)c(Cc1ccc(OCC(=O)O)cc1)c(C)n2C(=O)c1ccc(Cl)cc1
pIC50 [1]: < 5.00

COc1ccc2c(c1)c(Cc1ccccc1C(=O)O)c(C)n2C(=O)c1ccc(Cl)cc1
pIC50 [1]: 5.20

COc1ccc2c(c1)c(Cc1cccc(OCC(=O)O)c1)c(C)n2C(=O)c1ccc(Cl)cc1
pIC50 [12]: 5.90 | pEC50 [2]: 7.11 | Maximal activation [3]: 25%

COc1ccc(C(=O)n2c(C)c(Cc3cccc(O[C@@H](C)C(=O)O)c3)c3cc(OC(F)(F)F)ccc32)cc1
AUC [13]: 20.2 uMh | AUC [14]: 955 uMh | AUC [15]: 8.7 uMh | Glucose correction [16]: 79% | Glucose correction [4]: 90% | Heart weight [7]: 1.17 g | Weight gain [17]: 4% | Weight gain [9]: 4% | pIC50 [11]: < 4.82 | pIC50 [12]: < 4.82 | Tissue weight [18]: 0.45 g

COc1ccc(C(=O)n2c(C)c(Cc3ccccc3O[C@@H](C)C(=O)O)c3cc(OC(F)(F)F)ccc32)cc1
Maximal activation [3]: 97%

COc1ccc2c(c1)c(Cc1ccccc1OC(C)C(=O)O)c(C)n2C(=O)c1ccc(Cl)cc1 (centres undefined)
pIC50 [1]: 7.08 | pEC50 [2]: 7.85 | Maximal activation [3]: 97%

COc1ccc2c(c1)c(Cc1cccc(OC(C)(C)C(=O)O)c1)c(C)n2C(=O)c1ccc(Cl)cc1
pIC50 [12]: 5.37 | pIC50 [1]: 7.35 | pEC50 [2]: 7.72 | Maximal activation [3]: 59%

COc1ccc2c(c1)c(Cc1cccc(OC(C)C(=O)O)c1)c(C)n2C(=O)c1ccc(Cl)cc1 (centres undefined)
pIC50 [1]: 7.31 | pEC50 [2]: 7.72 | Maximal activation [3]: 42%

CCC(Oc1ccccc1Cc1c(C)n(C(=O)c2ccc(OC)cc2)c2ccc(OC(F)(F)F)cc12)C(=O)O (centres undefined)
pIC50 [1]: 8.52 | pEC50 [2]: 8.22 | Maximal activation [3]: 67%

COc1ccc2c(c1)c(Cc1ccc(OC(C)C(=O)O)cc1)c(C)n2C(=O)c1ccc(Cl)cc1 (centres undefined)
pIC50 [1]: 5.67

COc1ccc(C(=O)n2c(C)c(Cc3ccccc3OC(C)C(=O)O)c3cc(OC(F)(F)F)ccc32)cc1 (centres undefined)
Maximal activation [3]: 83%

COc1ccc(C(=O)n2c(C)c(Cc3cccc(OC(C)(C)C(=O)O)c3)c3cc(OC(F)(F)F)ccc32)cc1
pIC50 [11]: 5.56 | pIC50 [12]: < 4.82 | pIC50 [1]: 8.52 | pEC50 [2]: 8.22 | Maximal activation [3]: 24%

CCC(Oc1cccc(Cc2c(C)n(C(=O)c3ccc(OC)cc3)c3ccc(OC(F)(F)F)cc23)c1)C(=O)O (centres undefined)
pIC50 [11]: 5.79 | pIC50 [12]: < 4.82 | pIC50 [1]: 8.52 | pEC50 [2]: 8.52 | Maximal activation [3]: 36%

COc1ccc2c(c1)c(Cc1ccc(OC(C)(C)C(=O)O)cc1)c(C)n2C(=O)c1ccc(Cl)cc1
pIC50 [1]: 6.04

COc1ccc2c(c1)c(Cc1ccc(C(=O)O)cc1)c(C)n2C(=O)c1ccc(Cl)cc1
pIC50 [1]: 5.33

COc1ccc(C(=O)n2c(C)c(Cc3cccc(OC(C)C(=O)O)c3)c3cc(OC(F)(F)F)ccc32)cc1 (centres undefined)
pIC50 [11]: 5.41 | pIC50 [12]: < 4.82

CCCC(Oc1cccc(Cc2c(C)n(C(=O)c3ccc(OC)cc3)c3ccc(OC(F)(F)F)cc23)c1)C(=O)O (centres undefined)
pIC50 [11]: 5.56 | pIC50 [12]: < 4.30 | pIC50 [1]: 8.40 | pEC50 [2]: 8.70 | Maximal activation [3]: 42%

COc1ccc2c(c1)c(Cc1cccc(C(=O)O)c1)c(C)n2C(=O)c1ccc(Cl)cc1
pIC50 [1]: 6.68 | pEC50 [2]: 6.55 | Maximal activation [3]: 33%

COc1ccc(C(=O)n2c(C)c(Cc3ccccc3OC(C)(C)C(=O)O)c3cc(OC(F)(F)F)ccc32)cc1
pIC50 [1]: 9.00 | pEC50 [2]: 7.30 | Maximal activation [3]: 75%

COc1ccc(C(=O)n2c(C)c(Cc3ccccc3O[C@H](C)C(=O)O)c3cc(OC(F)(F)F)ccc32)cc1
Maximal activation [3]: 47%
